This passage reports MIC results from ChEMBL document CHEMBL4477218 (J Med Chem, 2016).

The structures appear in SMILES notation. Values after ≈ are worked out from the molar mass of the structure shown.

Format in all cases: functional
For experiment [1], the system named is Staphylococcus aureus. Kind of experiment: Antibacterial activity against TMP/methicillin-resistant Staphylococcus aureus harboring DHFR H30N/F98Y double mutant after 18 hrs by CLSI M100-S16 method. The procedure, abridged: (§1)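 Broth microdilution per CLSI guideline in Isosensitest broth, final inoculum 5 x 10^5 CFU/mL, 18 h at 37 °C. Growth read at A600. MIC taken as the lowest inhibitor concentration visually inhibiting growth, confirmed colorimetrically with Presto Blue. Isosensitest broth with 10 µg/mL thymidine used to check off-target antibacterial activity. Mutant strains were selected on agar containing 6x MIC of an earlier propargyl-linked antifolate and sequenced.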

For experiment [2], the system named is Staphylococcus aureus. Put plainly: Antibacterial activity against TMP/methicillin-resistant Staphylococcus aureus harboring DHFR F98Y/H149R double mutant after 18 hrs by CLSI M100-S16 method. The procedure, abridged: as §1
Experiment [3] concerns Staphylococcus aureus. Put plainly: Antibacterial activity against TMP/methicillin-resistant Staphylococcus aureus ATCC 43300 after 18 hrs by CLSI M100-S16 method. Particulars: ATCC 43300, 18 h. The method, boiled down:
as §1

Experiment [4] concerns Staphylococcus aureus. Put plainly: Antibacterial activity against TMP/methicillin-resistant Staphylococcus aureus harboring DHFR H30N mutant after 18 hrs by CLSI M100-S16 method. The procedure, abridged: as §1
Experiment [5] has as its system Staphylococcus aureus. Put plainly: Antibacterial activity against TMP/methicillin-resistant Staphylococcus aureus harboring DHFR H149R mutant after 18 hrs by CLSI M100-S16 method. The method, boiled down: as §1
For experiment [6], the system named is Staphylococcus aureus. Put plainly: Antibacterial activity against TMP/methicillin-resistant Staphylococcus aureus harboring DHFR F98Y mutant after 18 hrs by CLSI M100-S16 method. The procedure, abridged:
as §1

In the case of `CCc1nc(N)nc(N)c1C#C[C@@H](C)c1cc(OC)cc(-c2ccc(C(=O)O)cc2)c1`, the MIC – broadly, the smallest concentration in the dilution series that meets the test's criterion for growth inhibition – was 1.25 µg/mL (≈ 3 µM) in the experiment on Staphylococcus aureus [1]; 1.25 µg/mL (≈ 3 µM) with Staphylococcus aureus [2]; 0.0098 µg/mL (≈ 0.0235 µM) with Staphylococcus aureus [3]; 0.0781 µg/mL (≈ 0.188 µM) against Staphylococcus aureus [4]; 0.0781 µg/mL (≈ 0.188 µM) against Staphylococcus aureus [5].
On to `CCc1nc(N)nc(N)c1C#C[C@H](C)c1cc(-c2ccc(C(=O)O)cc2)ccc1OC`, for which the MIC was more than 40 µg/mL in the experiment on Staphylococcus aureus [1]; more than 40 µg/mL against Staphylococcus aureus [2]; 0.0391 µg/mL (≈ 0.0939 µM) against Staphylococcus aureus [3]; 0.156 µg/mL (≈ 0.375 µM) in the experiment with Staphylococcus aureus [4]; 0.0781 µg/mL (≈ 0.188 µM) against Staphylococcus aureus [5]; 0.156 µg/mL (≈ 0.375 µM) in the experiment with Staphylococcus aureus [6].
In the case of `CCc1nc(N)nc(N)c1C#CCc1cc(-c2ccc(C(=O)O)cc2)ccc1OC`, the MIC is 6.25 µg/mL (≈ 15.5 µM) in the experiment with Staphylococcus aureus [1]; more than 50 µg/mL against Staphylococcus aureus [2]; 0.0195 µg/mL (≈ 0.0485 µM) against Staphylococcus aureus [3]; 0.156 µg/mL (≈ 0.388 µM) against Staphylococcus aureus [4]; 0.156 µg/mL (≈ 0.389 µM) against Staphylococcus aureus [5]; 0.156 µg/mL (≈ 0.388 µM) in the experiment on Staphylococcus aureus [6].
As for `CCc1nc(N)nc(N)c1C#C[C@H](C)c1cc2c(c(-c3ccncc3)c1)OCO2`, the MIC against Staphylococcus aureus [1] worked out at 20 µg/mL (≈ 51.6 µM); in the experiment on Staphylococcus aureus [2], 20 µg/mL (≈ 51.6 µM); against Staphylococcus aureus [3], 0.0195 µg/mL (≈ 0.0503 µM); against Staphylococcus aureus [4] it was 2.5 µg/mL (≈ 6.45 µM); in the experiment with Staphylococcus aureus [5], 2.5 µg/mL (≈ 6.45 µM); in the experiment on Staphylococcus aureus [6], 1.25 µg/mL (≈ 3.23 µM).
For the compound `CCc1nc(N)nc(N)c1C#CC(C)c1cc2c(c(-c3ccncc3)c1)OCO2` (centres undefined), the MIC with Staphylococcus aureus [1] was 40 µg/mL (≈ 103 µM); against Staphylococcus aureus [2], 40 µg/mL (≈ 103 µM); with Staphylococcus aureus [3], 0.0781 µg/mL (≈ 0.202 µM); against Staphylococcus aureus [4], 5 µg/mL (≈ 12.9 µM); in the experiment with Staphylococcus aureus [5], 5 µg/mL (≈ 12.9 µM); against Staphylococcus aureus [6], 1.25 µg/mL (≈ 3.23 µM).
Turning to `CCc1nc(N)nc(N)c1C#CC(C)c1cc(-c2ccncc2)ccc1OC` (centres undefined), the MIC in the experiment with Staphylococcus aureus [1] was 20 µg/mL (≈ 53.6 µM); in the experiment with Staphylococcus aureus [2], 40 µg/mL (≈ 107 µM); against Staphylococcus aureus [3] it was 0.625 µg/mL (≈ 1.67 µM); in the experiment with Staphylococcus aureus [4], 2.5 µg/mL (≈ 6.69 µM); in the experiment on Staphylococcus aureus [5] it was 2.5 µg/mL (≈ 6.69 µM); with Staphylococcus aureus [6] it was 2.5 µg/mL (≈ 6.69 µM).
For `CCc1nc(N)nc(N)c1C#CCc1cc(OC)cc(-c2ccc(C(=O)O)cc2)c1`, the MIC against Staphylococcus aureus [1] worked out at 5 µg/mL (≈ 12.4 µM); in the experiment with Staphylococcus aureus [2], 10 µg/mL (≈ 24.8 µM); against Staphylococcus aureus [3] it was 0.0195 µg/mL (≈ 0.0485 µM); with Staphylococcus aureus [4], 0.156 µg/mL (≈ 0.388 µM); in the experiment on Staphylococcus aureus [5], 0.156 µg/mL (≈ 0.388 µM); against Staphylococcus aureus [6] it was 0.156 µg/mL (≈ 0.388 µM).
With `CCc1nc(N)nc(N)c1C#C[C@H](C)c1cc(OC)cc(-c2ccncc2)c1`, the MIC is 40 µg/mL (≈ 107 µM) in the experiment with Staphylococcus aureus [1]; 20 µg/mL (≈ 53.6 µM) against Staphylococcus aureus [2]; 0.0391 µg/mL (≈ 0.105 µM) against Staphylococcus aureus [3]; 0.625 µg/mL (≈ 1.67 µM) with Staphylococcus aureus [4]; 0.625 µg/mL (≈ 1.67 µM) against Staphylococcus aureus [5]; 0.625 µg/mL (≈ 1.67 µM) against Staphylococcus aureus [6].
Turning to `CCc1nc(N)nc(N)c1C#CCc1cc(OC)c(OC)c(-c2ccncc2)c1`, the MIC is 20 µg/mL (≈ 51.4 µM) against Staphylococcus aureus [1]; 40 µg/mL (≈ 103 µM) in the experiment on Staphylococcus aureus [2]; 0.0195 µg/mL (≈ 0.0501 µM) against Staphylococcus aureus [3]; 0.625 µg/mL (≈ 1.6 µM) with Staphylococcus aureus [4]; 0.625 µg/mL (≈ 1.6 µM) against Staphylococcus aureus [5]; 0.625 µg/mL (≈ 1.6 µM) against Staphylococcus aureus [6].
Consider `CCc1nc(N)nc(N)c1C#C[C@H](C)c1cc(OC)cc(-c2ccc(C(=O)O)cc2)c1`, for which the MIC against Staphylococcus aureus [2] came to 2.5 µg/mL (≈ 6 µM); in the experiment with Staphylococcus aureus [3], 0.0098 µg/mL (≈ 0.0235 µM); against Staphylococcus aureus [5], 0.0391 µg/mL (≈ 0.0939 µM); against Staphylococcus aureus [6] it was 0.0781 µg/mL (≈ 0.188 µM).
As to `CCc1nc(N)nc(N)c1C#CC(C)c1cc(OC)cc(-c2ccncc2)c1` (centres undefined), the MIC against Staphylococcus aureus [1] is 20 µg/mL (≈ 53.6 µM); against Staphylococcus aureus [2] it was 80 µg/mL (≈ 214 µM); in the experiment with Staphylococcus aureus [3], 0.0781 µg/mL (≈ 0.209 µM); against Staphylococcus aureus [4] it was 2.5 µg/mL (≈ 6.69 µM); in the experiment with Staphylococcus aureus [5] it was 2.5 µg/mL (≈ 6.69 µM); in the experiment on Staphylococcus aureus [6], 2.5 µg/mL (≈ 6.69 µM).
Take `CCc1nc(N)nc(N)c1C#C[C@@H](C)c1cc(-c2ccncc2)ccc1OC`: the minimum inhibitory concentration (MIC) stood at 10 µg/mL (≈ 26.8 µM) against Staphylococcus aureus [1]; 20 µg/mL (≈ 53.6 µM) in the experiment with Staphylococcus aureus [2]; 0.0195 µg/mL (≈ 0.0522 µM) in the experiment with Staphylococcus aureus [3]; 0.625 µg/mL (≈ 1.67 µM) in the experiment on Staphylococcus aureus [4]; 1.25 µg/mL (≈ 3.35 µM) in the experiment on Staphylococcus aureus [5]; 1.25 µg/mL (≈ 3.35 µM) in the experiment with Staphylococcus aureus [6].
